Calls of active or inactive are those of the source. The calls are words filed in the database; no cut-off is given here.
Assays:
[1] = (§1) Antiinflammatory activity in LPS-induced HEK-Blue hTLR4 cells assessed as reduction in alkaline phosphatase activity at 10 uM pretreated with compound for 0.5 hr followed by LPS induction and measured after 24 hrs; assay type: functional, Homo sapiens; parameters: scale not given: the % may be the effect or the level left; details: time 24.5 hrs
How it was run: (§2)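 HEK-Blue-TLR4 cells (2×10^4/well, DMEM with 10% FBS) were grown for 24 h, then pretreated with compound or DMSO for 0.5 h. LPS was added at 0.5 µg/mL for 24 h. Supernatant ALP activity was read at 405 nm with a kit. Values are mean ± SEM of three independent experiments.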

HEK-Blue hTLR4 = assay: as §1; assay type: functional; details: Homo sapiens, time 24.5 hrs; how it was run: as §2
Mus musculus [2] = assay: Antiinflammatory activity in LPS-induced C57BL/6 mouse acute lung injury model assessed as decrease in […] TNF-alpha mRNA expression level at 5 mg/kg, po administered every 12 hrs for 36 hrs followed by LPS-induction for 12 hrs and measured at 6 hrs post LPS challenge by q-RTPCR analysis; assay type: functional, organism-based; details: time 54.0 hrs
How it was run: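 C57BL/6 mice (8 per group) were gavaged with 5 mg/kg in 0.5% CMC-Na every 12 h for 36 h. LPS (5 mg/kg) was instilled intratracheally 12 h after the last dose. Mice were euthanized 6 h later and lung TNF-α mRNA was measured by real-time qRT-PCR.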

Homo sapiens = organism: Homo sapiens; assay: Binding affinity to human recombinant MD-2 assessed as reduction in binding of LPS to MD-2 at 1 uM by ELISA analysis
[3] = Acute toxicity in ICR mouse assessed as pathological changes in heart at 1000 to 1500 mg/kg, IG measured after 10 days by H and E staining method; assay type: organism-based; details: in vivo, po, 240 h, dose 1000-1500 mg/kg, time 10 day
How it was run: (§3)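 ICR mice (27 g ± 1 g; n = 24 total) given a single oral gavage dose on day 1 in CMC-Na with DMSO (<0.1%), dosing solution 50 mg/mL. Untreated mice served as controls. After 10 days, mice were sacrificed under general anaesthesia. Heart, liver, lung, spleen and kidney were harvested for H&E pathology.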

[4] = AUC (0 to t) in Sprague-Dawley rat at 10 mg/kg, po measured at 5 to 24 hrs by UPLC-MS/MS analysis; assay type: ADME, organism-based; parameters: dose 10 mg/kg, time upper 24 hrs, time lower 5 hrs, route po; details: in vivo
How it was run: (§4)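 Male SD rats (200 g ± 20 g, n = 6) were dosed orally by gavage at 10 mg/kg, suspended in CMC-Na with DMSO (<0.1%). Tail-vein blood was drawn at 5 min, 15 min, 30 min, 1, 2, 4, 6, 9, 12 and 24 h and centrifuged. Plasma supernatant was precipitated with an equal volume of acetonitrile and run on UPLC-MS/MS. Parameters came from a non-compartmental fit.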

[5] = AUC (0 to infinity) in Sprague-Dawley rat at 10 mg/kg, po measured at 5 to 24 hrs by UPLC-MS/MS analysis; assay type: ADME, organism-based; parameters: time lower 5 hrs, dose 10 mg/kg, time upper 24 hrs, route po; details: in vivo; how it was run: as §4
Mus musculus [6] = assay: Antiinflammatory activity in LPS-induced C57BL/6 mouse acute lung injury model assessed as decrease in total protein level at 5 mg/kg, po administered every 12 hrs for 36 hrs followed by LPS-induction for 12 hrs and measured at 6 hrs post LPS challenge; assay type: functional, organism-based; details: time 54.0 hrs
How it was run: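 Same C57BL/6 regimen: 5 mg/kg oral in 0.5% CMC-Na every 12 h for 36 h, then intratracheal LPS 5 mg/kg 12 h later, with sacrifice at 6 h. BALF was collected by rinsing the left lung with saline 4 times and centrifuged (1000 rpm, 4 °C, 10 min). Supernatant protein was measured by BCA assay.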

RAW264.7 [7] = assay: Antiinflammatory activity in LPS-induced mouse RAW264.7 cells assessed as decrease in LPS-induced IL-6 secretion pretreated for 30 mins followed by LPS-induction and measured after 24 hrs by ELISA analysis; assay type: functional, cell-based
How it was run: (§5)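 RAW 264.7 macrophages were pretreated for 30 min with 1–10 µM compound or DMSO vehicle, then stimulated with LPS (0.5 µg/mL). After 24 h, supernatant IL-6 and TNF-α were measured by ELISA. Results are mean ± SEM of triplicates, expressed as percent of the LPS group, with Student's t-test.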

[8] = Acute toxicity in ICR mouse assessed as pathological changes in kidney at 1000 to 1500 mg/kg, IG measured after 10 days by H and E staining method; assay type: organism-based; details: in vivo, po, 240 h, dose 1000-1500 mg/kg, time 10 day; how it was run: as §3
RAW264.7 [9] = assay: Binding affinity to MD-2 in mouse RAW264.7 cells assessed as reduction in LPS/MD-2/TLR4 polymers formation incubated for 12 hrs by immunoprecipitation assay; assay type: cell-based
[10] = Acute toxicity in ICR mouse assessed as pathological changes in spleen at 1000 to 1500 mg/kg, IG measured after 10 days by H and E staining method; assay type: organism-based; details: in vivo, po, 240 h, dose 1000-1500 mg/kg, time 10 day; how it was run: as §3
[11] = Toxicity in C57BL/6 mouse assessed as histopathological changes in lung at 5 mg/kg, po measured at 6 hrs by H and E staining analysis; assay type: organism-based; details: in vivo
How it was run: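 Lungs from C57BL/6 mice given 5 mg/kg orally every 12 h for 36 h, then intratracheal LPS 5 mg/kg and sacrificed 6 h later, were fixed in 4% PFA, paraffin-embedded and stained with H&E.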

[12] = Acute toxicity in ICR mouse assessed as pathological changes in lung at 1000 to 1500 mg/kg, IG measured after 10 days by H and E staining method; assay type: organism-based; details: in vivo, po, 240 h, dose 1000-1500 mg/kg, time 10 day; how it was run: as §3
[13] = Half life in Sprague-Dawley rat at 10 mg/kg, po measured at 5 to 24 hrs by UPLC-MS/MS analysis; assay type: ADME, organism-based; details: in vivo, time 5-24 hrs; how it was run: as §4
RAW264.7 [14] = assay: Antiinflammatory activity in LPS-induced mouse RAW264.7 cells assessed as decrease in LPS-induced TNF-alpha secretion pretreated for 30 mins followed by LPS-induction and measured after 24 hrs by ELISA analysis; assay type: functional, cell-based; how it was run: as §5
[15] = Acute toxicity in ICR mouse assessed as pathological changes in liver at 1000 to 1500 mg/kg, IG measured after 10 days by H and E staining method; assay type: organism-based; details: in vivo, po, 240 h, dose 1000-1500 mg/kg, time 10 day; how it was run: as §3
[16] = Cmax in Sprague-Dawley rat at 10 mg/kg, po measured at 5 to 24 hrs by UPLC-MS/MS analysis; assay type: ADME, organism-based; parameters: dose 10 mg/kg, time 5-24 hrs, route po; details: in vivo; how it was run: as §4
[17] = Tmax in Sprague-Dawley rat at 10 mg/kg, po measured at 5 to 24 hrs by UPLC-MS/MS analysis; assay type: ADME, organism-based; details: in vivo, time 5-24 hrs; how it was run: as §4
Mus musculus [18] = assay: Antiinflammatory activity in LPS-induced C57BL/6 mouse acute lung injury model assessed as decrease in BALF ALP level at 5 mg/kg, po administered every 12 hrs for 36 hrs followed by LPS-induction for 12 hrs and measured at 6 hrs post LPS challenge by ELISA analysis; details: time 54.0 hrs
Mus musculus [19] = assay: In vivo Inhibition of NF-kappaB signalling pathway in mouse C57BL/6 lung assessed as upregulation of IkappaBalpha protein expression at 5 mg/kg, po measured for 6 hrs by Western blot analysis; assay type: functional, organism-based
How it was run: (§6)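 In the C57BL/6 ALI model (5 mg/kg oral every 12 h for 36 h, then intratracheal LPS 5 mg/kg, sacrifice at 6 h), lung tissue was lysed in RIPA buffer with PMSF and protein was quantified by Bradford. Samples were run on 10% SDS-PAGE and immunoblotted for p65, phospho-p65 and IκB, with GAPDH as reference.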

Mus musculus [20] = assay: In vivo Inhibition of NF-kappaB signalling pathway in mouse C57BL/6 lung assessed as decrease in phosphorylated p65 level at 5 mg/kg, po measured for 6 hrs by Western blot analysis; assay type: functional, organism-based; how it was run: as §6

`COc1cccc(COc2ccc(/C=C/C(=O)Nc3nc4ccccc4s3)cc2)c1` showed an Activity [1] of 14.12%.

Work on `Cc1cccc(COc2ccc(/C=C/C(=O)Nc3nccs3)cc2)c1` yielded an Activity [1] of 2.28%.

For `COc1cccc(COc2ccc(/C=C/C(=O)Nc3nccs3)cc2)c1`, the Activity (HEK-Blue hTLR4) was “inactive”.

With `O=C(/C=C/c1ccc(OCc2cccc(Cl)c2)cc1)Nc1nccs1` the Activity (HEK-Blue hTLR4) was “inactive”.

For `O=C(/C=C/c1ccc(OCc2ccc(F)cc2)cc1)Nc1nc2ccccc2s1`, the Activity [1] was 12.84%.

In the case of `CC(C)c1ccc(COc2ccc(/C=C/C(=O)Nc3nccs3)cc2)cc1`, the Activity (HEK-Blue hTLR4) is reported as “inactive”.

Compound `O=C(/C=C/c1ccc(OCc2ccc3ccccc3c2)cc1)Nc1nc2ccccc2[nH]1` has an Activity [1] of 9.07%.

For `CC(C)c1ccc(COc2ccc(/C=C/C(=O)Nc3nc4ccccc4s3)cc2)cc1`, the Activity [1] was 14.04%.

For `O=C(/C=C/c1ccc(OCc2cccc(F)c2)cc1)Nc1nc2ccccc2s1`, the Activity [1] was 19%.

`O=C(/C=C/c1ccc(OCc2ccc3ccccc3c2)cc1)Nc1nc2ccccc2s1` gave an Activity [1] of 14.17%.

`O=C(/C=C/c1ccc(OCc2c(Cl)cccc2Cl)cc1)Nc1nccs1` gave an Activity [1] of 8.16%.

`O=C(/C=C/c1ccc(OCc2ccc(F)cc2)cc1)Nc1nccs1` showed an Activity [1] of 12.05%.

With `O=C(/C=C/c1ccc(OCc2cccc(F)c2)cc1)Nc1nccs1` the Activity [1] was 7.66%.

For `O=C(/C=C/c1ccc(OCc2ccc3ccccc3c2)cc1)Nc1nccs1`, the Activity [1] was 3.63%.

With `COc1cccc(COc2ccc(/C=C/C(=O)Nc3nc4ccccc4[nH]3)cc2)c1` the Activity (Mus musculus [2]) was “Active”, the Activity (Homo sapiens) was “Active” and the Activity [3] was “Non-Toxic”. The AUC(0-t) [4] was 462 ng·h/mL, the AUC(0-inf) [5] was 465 ng·h/mL and the Activity (Mus musculus [6]) was “Active”. For the same compound, the IC50 (RAW264.7 [7]) was 2.58 µM, the Activity (RAW264.7 [7]; dose 1-10 µM, time 24.5 hrs) was “Dose-Dependent Effect” and the Activity [8] was “Non-Toxic”. The Activity (RAW264.7 [9]) was “Active”, the Activity [1] was 64.3% and the Activity [10] was “Non-Toxic”. The Activity [11] was “Non-Toxic”, the Activity [12] was “Non-Toxic” and the half-life [13] was 4.25 h. The IC50 (RAW264.7 [14]) was 8.41 µM, the Activity (RAW264.7 [14]; dose 1-10 µM, time 24.5 hrs) was “Dose-Dependent Effect” and the Activity [15] was “Non-Toxic”. For the same compound, the Cmax [16] was 163 ng/mL, the Tmax [17] was 3.5 h and the Activity (Mus musculus [18]) was “Active”. For the same compound, the Activity (Mus musculus [19]) was “Active” and the inhibition (Mus musculus [20]) was “Active”.

For `O=C(/C=C/c1ccc(OCc2cccc(Cl)c2)cc1)Nc1nc2ccccc2[nH]1`, the Activity [1] was 41.13%.

For `O=C(/C=C/c1ccc(OCc2c(Cl)cccc2Cl)cc1)Nc1nc2ccccc2s1`, the Activity [1] was 11.99%.

`Cc1cccc(COc2ccc(/C=C/C(=O)Nc3nc4ccccc4s3)cc2)c1` gave an Activity [1] of 9.26%.

For `O=C(O)/C=C/c1ccccc1` [CINNAMIC ACID], the Activity [1] was 9.51%.

In the case of `Cc1ccc(COc2ccc(/C=C/C(=O)Nc3nc4ccccc4s3)cc2)cc1`, the Activity (HEK-Blue hTLR4) is reported as “inactive”.

Work on `O=C(/C=C/c1ccc(OCc2c(Cl)cccc2Cl)cc1)Nc1nc2ccccc2[nH]1` yielded an Activity [1] of 19.64%.

In the case of `O=C(/C=C/c1ccc(OCc2ccc(F)cc2)cc1)Nc1nc2ccccc2[nH]1`, the Activity [1] is reported as 29.65%.

In the case of `O=C(/C=C/c1ccc(OCc2cccc(F)c2)cc1)Nc1nc2ccccc2[nH]1`, the Activity [1] is reported as 55.45%.

In the case of `COc1ccc(COc2ccc(/C=C/C(=O)Nc3nc4ccccc4s3)cc2)cc1`, the Activity [1] is reported as 16.39%.

For `Cc1ccc(COc2ccc(/C=C/C(=O)Nc3nc4ccccc4[nH]3)cc2)cc1`, the Activity [1] was 43.08%.

With `Cc1ccc(COc2ccc(/C=C/C(=O)Nc3nccs3)cc2)cc1` the Activity [1] was 15.31%.

With `COc1ccc(COc2ccc(/C=C/C(=O)Nc3nccs3)cc2)cc1` the Activity (HEK-Blue hTLR4) was “inactive”.

For `O=C(/C=C/c1ccc(OCc2cccc(Cl)c2)cc1)Nc1nc2ccccc2s1`, the Activity (HEK-Blue hTLR4) was “inactive”.
